From ChEMBL document CHEMBL1147539, “Synthesis and biological evaluation of novel, selective, nonsteroidal glucocorticoid receptor antagonists” (Bioorg Med Chem Lett, 2004) come the findings set out here.

For assay [1], the target named is T1, Glucocorticoid receptor (Homo sapiens, UniProt P04150).
T1 sequence (P04150 whole entry): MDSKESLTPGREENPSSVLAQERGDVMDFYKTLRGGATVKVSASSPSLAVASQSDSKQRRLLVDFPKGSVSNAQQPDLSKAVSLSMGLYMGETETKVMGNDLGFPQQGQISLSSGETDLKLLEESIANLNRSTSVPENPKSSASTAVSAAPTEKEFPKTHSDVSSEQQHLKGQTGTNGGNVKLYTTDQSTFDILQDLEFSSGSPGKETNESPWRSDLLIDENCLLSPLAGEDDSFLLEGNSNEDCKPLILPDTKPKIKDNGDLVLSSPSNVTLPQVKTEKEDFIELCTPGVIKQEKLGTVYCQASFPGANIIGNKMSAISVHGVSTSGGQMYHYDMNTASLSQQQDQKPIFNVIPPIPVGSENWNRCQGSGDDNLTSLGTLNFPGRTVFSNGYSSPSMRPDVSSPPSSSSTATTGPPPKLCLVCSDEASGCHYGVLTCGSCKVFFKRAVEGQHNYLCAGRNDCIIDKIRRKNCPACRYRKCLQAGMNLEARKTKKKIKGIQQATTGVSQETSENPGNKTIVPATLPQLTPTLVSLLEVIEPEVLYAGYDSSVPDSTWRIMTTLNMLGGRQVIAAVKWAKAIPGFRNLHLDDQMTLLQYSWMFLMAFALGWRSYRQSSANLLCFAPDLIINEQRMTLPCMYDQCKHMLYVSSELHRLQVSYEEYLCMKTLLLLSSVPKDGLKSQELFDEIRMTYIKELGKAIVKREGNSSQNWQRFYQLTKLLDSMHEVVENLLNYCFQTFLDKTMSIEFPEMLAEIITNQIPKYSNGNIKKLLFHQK

The target of assay [2] is T1, Glucocorticoid receptor. Nature of the assay: Effect on human Glucocorticoid receptor (GR) in a whole cell assay to measure functional cellular GR-antagonism (GRAF).
Assay [3] concerns the target T1, Glucocorticoid receptor. The experiment in a line: Displacement of [3H]dexamethasone from human Glucocorticoid receptor (GR); Value ranges from 1273-2947 nM. The method in brief:
(§1)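 Binding to human GR; IC50 reported as the geometric mean of two experiments (three for some values), each run in duplicate, with the range of the experiments given.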
In general terms: In a radioligand displacement assay an active substance lowers the binding of a labelled ligand.

The target of assay [4] is T1, Glucocorticoid receptor. This is another data set of the same source.
Assay [5] has as its target T1, Glucocorticoid receptor. Nature of the assay: Displacement of [3H]dexamethasone from human Glucocorticoid receptor (GR); Value ranges from 1382-1049 nM. The gist of the method:
as §1

Assay [6] addresses T1, Glucocorticoid receptor. The source holds these as a separate data set.
In assay [7] the target is T1, Glucocorticoid receptor. Nature of the assay: Displacement of [3H]dexamethasone from human Glucocorticoid receptor (GR); Value ranges from 28-34 nM.
In assay [8] the target is T1, Glucocorticoid receptor. This is another data set of the same source.
In assay [9] the target is T1, Glucocorticoid receptor. Nature of the assay: Effect on functional cellular GR-antagonism (GRAF) in human Glucocorticoid receptor (GR) expressing cells. The method in brief:
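Whole-cell functional GR antagonism measured in a genetically engineered mammalian cell line expressing GR; IC50 determined from 12-concentration compound curves.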

The target of assay [10] is T1, Glucocorticoid receptor. Nature of the assay: Displacement of [3H]dexamethasone from human Glucocorticoid receptor (GR); Value ranges from 559-1423 nM. The gist of the method:
as §1

For assay [11], the target named is T1, Glucocorticoid receptor. Nature of the assay: Displacement of [3H]dexamethasone from human Glucocorticoid receptor (GR); Value ranges from 9-12 nM.
In assay [12] the target is T1, Glucocorticoid receptor. The source holds these as a separate data set.
In assay [13] the target is T1, Glucocorticoid receptor. Nature of the assay: Displacement of [3H]dexamethasone from human Glucocorticoid receptor (GR); Value ranges from 106-131 nM.

Turning to `COc1cccc2c1-c1ccc(NS(C)(=O)=O)cc1C(c1cccnc1)O2` (stereo not drawn), in [1], the IC50 – broadly, the concentration needed to halve the response being measured – stood at 460 nM.

Take `COc1cccc2c1-c1ccc(N)cc1C(c1ccccc1)O2` (stereo not drawn): the IC50 in assay [2] was found to be 2020 nM; in assay [3] it was 1940 nM.

Compound `CCOc1ccc(CC2Oc3cccc(OC)c3-c3ccc(NS(C)(=O)=O)cc32)cc1` (stereo not drawn) came in with an IC50 in assay [4] of 548 nM.

Compound `COC(=O)c1cccc2c1-c1ccc(NS(C)(=O)=O)cc1C(c1ccccc1)O2` (stereo not drawn) registered an IC50 in assay [5] of 1200 nM.

As for `COc1cccc2c1-c1ccc(NC(=O)c3ccccc3)cc1C(c1ccccc1)O2` (stereo not drawn), the figures for the IC50 in assay [2] and in assay [6] were 289 nM and 404 nM, respectively.

`CCOC(=O)c1cccc(C2Oc3cccc(OC)c3-c3ccc(NS(C)(=O)=O)cc32)c1` (stereo not drawn): the results for the 50% inhibitory concentration (IC50) in [2] and in assay [7] were 296 nM and 31 nM, respectively.

`CS(=O)(=O)Nc1ccc2c(c1)C(c1ccccc1)Oc1cccc(-c3cccs3)c1-2` (stereo not drawn) yielded an IC50 in assay [8] of 656 nM. This counts as sub-micromolar.

Consider `CS(=O)(=O)Nc1ccc2c(c1)C(c1ccccc1)Oc1cccc(O)c1-2` (stereo not drawn), for which the IC50 in assay [9] is 1810 nM; in assay [10], 892 nM.

For the compound `COc1cccc2c1-c1ccc(NS(C)(=O)=O)cc1C(c1ccc(Cl)cc1)O2` (stereo not drawn), the values for the IC50 in assay [2] and in [11] were 129 nM and 10 nM, respectively.

For the compound `COc1cccc2c1-c1ccc(NCc3ccccc3)cc1C(c1ccccc1)O2` (stereo not drawn), the IC50 in assay [2] amounted to 402 nM; in assay [12] it was 910 nM.

For `COc1cccc2c1-c1ccc(NC(C)=O)cc1C(c1ccccc1)O2` (stereo not drawn), the figures for the IC50 in [2] and in [13] were 69 nM and 117 nM, respectively.
